Test results reported in paper PMC6077846 (ChemMedChem, 2018).
Entries after “also recorded” stand apart in the source; their conditions may differ.

What was measured:
[1] = Distribution into cellular blood elements, monkey blood; type: in vitro ADME; settings: absence of autologous plasma
Summary of the method: (§1)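 Carbon-11 carboxyl-labelled test compound added to freshly drawn heparin-anticoagulated blood. Blood cells were tested with and without autologous plasma, and the fraction of radioactivity bound to cells was determined. Mean ± SD, n = 3.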

cPLA2α [2] = molecular target: T1, cPLA2α (Mus musculus, UniProt P47713); assay: PET imaging in wild type mice with self-block pretreatment; type: in vivo; settings: blocking agent 2 mg/kg i.v. 30 min before radioligand
T1 sequence (P47713 1-748): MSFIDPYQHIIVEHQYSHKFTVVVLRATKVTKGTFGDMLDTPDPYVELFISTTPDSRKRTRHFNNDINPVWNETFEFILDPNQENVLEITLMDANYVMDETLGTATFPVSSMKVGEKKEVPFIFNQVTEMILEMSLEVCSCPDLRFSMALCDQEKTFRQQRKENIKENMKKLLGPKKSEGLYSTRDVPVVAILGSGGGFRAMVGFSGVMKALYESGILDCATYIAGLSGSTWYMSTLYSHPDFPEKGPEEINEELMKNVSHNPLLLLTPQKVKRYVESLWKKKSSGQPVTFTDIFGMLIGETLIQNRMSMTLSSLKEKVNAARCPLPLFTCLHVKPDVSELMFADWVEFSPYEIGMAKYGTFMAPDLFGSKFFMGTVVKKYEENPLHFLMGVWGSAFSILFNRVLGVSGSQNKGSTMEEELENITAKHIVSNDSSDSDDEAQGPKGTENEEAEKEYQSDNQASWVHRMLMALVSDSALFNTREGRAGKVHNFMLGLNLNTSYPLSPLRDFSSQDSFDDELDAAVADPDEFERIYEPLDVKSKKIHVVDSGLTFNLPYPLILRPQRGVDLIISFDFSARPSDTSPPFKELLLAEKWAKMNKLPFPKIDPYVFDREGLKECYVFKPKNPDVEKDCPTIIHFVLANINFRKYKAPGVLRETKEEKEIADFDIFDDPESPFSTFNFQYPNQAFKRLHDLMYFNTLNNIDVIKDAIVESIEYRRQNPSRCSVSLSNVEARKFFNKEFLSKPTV
Summary of the method: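 Wild-type mice under 1.5% isoflurane first received unlabelled blocking agent, 2 mg/kg i.v. via tail-vein catheter. Thirty minutes later they were given about 7.4 MBq of 11C-labelled test compound in ethanol/saline (1:9), ascorbic acid and Tween. MicroPET ran for 100 min. Brain time-activity curves were compared with baseline. Reconstruction used FORE/2D OSEM without attenuation or scatter correction.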

P-gp/BCRP = assay: PET imaging in P-gp/BCRP dual knock-out mice; type: in vivo
Summary of the method: (§2)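 Mice under 1.5% isoflurane were given about 7.4 MBq of 11C-labelled test compound i.v. via a tail-vein catheter. Vehicle was ethanol/saline 1:9 with ascorbic acid and Tween. Dynamic microPET ran for 100 min and brain time-activity curves were plotted in SUV. Images were reconstructed by Fourier rebinning and 2D OSEM, with no attenuation or scatter correction.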

Lipophilicity = type: physicochemical; settings: 1-octanol/sodium phosphate buffer, pH 7.4
Summary of the method: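 The 11C-labelled test compound was partitioned between 1-octanol and 0.15 M sodium phosphate buffer, pH 7.4. The aqueous phase left after extraction was analysed by radio-HPLC on C18 with MeOH:H2O:Et3N (92.5:7.5:0.1) at 4.0 mL/min. The result was decay-corrected and corrected for radioligand instability in the buffer.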

[3] = PET imaging in wild type mice, baseline radioactivity uptake; type: in vivo; settings: i.v. injection
Summary of the method: as §2

cPLA2α [4] = settings: cPLA2α inhibition; ref [19] and [20]; cited from earlier work
[5] = Distribution into cellular blood elements, rat blood; type: in vitro ADME; settings: absence of autologous plasma
Summary of the method: as §1

[6] = Stability in aqueous sodium phosphate buffer; type: physicochemical; settings: sodium phosphate buffer 0.15 M, pH 7.4
[7] = Tissue stability in rat brain homogenate; type: in vitro ADME; settings: room temperature, 30 min

Stability in buffer [6] [%] | SMILES | Bound to blood cells [1] | Effect of pretreatment with non-radioactive ligand on brain time-activity curve (cPLA2α [2]) | Peak radioactivity in brain (P-gp/BCRP; P-gp/BCRP dual knock-out mice, i.v. injection) [SUV] | Efflux transporter (P-gp/BCRP) substrate status (P-gp/BCRP; wild type vs dual knock-out mice brain uptake) | logD (Lipophilicity) | Peak radioactivity in brain [3] [SUV] | IC50 (cPLA2α [4]) [µM] | Bound to blood cells [5] | Stability in rat brain homogenate [7] [%]
 | CC(C)C(=O)c1cn(CC(=O)COc2ccc(Oc3ccccc3)cc2)c2ccc(C(=O)O)cc12 [[^11C]1, 3-isobutyryl-1-(2-oxo-3-(4-phenoxyphenoxy)propyl)-1H-indole-5-carboxylic acid] | More than 94% | did not alter | 0.5 | not efflux transporters substrates; also recorded: not a brain P-gp or BRCP efflux transporter substrate | 2.1 ± 0.01 | 0.4 | 0.012 | More than 94% | 
99.7±0.2 | Cc1noc(-c2cn(CC(=O)COc3ccc(Oc4ccccc4)cc3)c3ccc(C(=O)O)cc23)n1 [[^11C]3, 3-(3-methyl-1,2,4-oxadiazol-5-yl)-1-(2-oxo-3-(4-phenoxyphenoxy)propyl)-1H-indole-5-carboxylic acid] |  |  |  |  | 2.07 ± 0.02 |  | 0.0061 |  | 
80.3±3.4 | CCCCCCCCc1ccc(OCC(=O)Cn2cc(-c3nc(C)no3)c3cc(C(=O)O)ccc32)cc1 [[^11C]4, 3-(3-methyl-1,2,4-oxadiazol-5-yl)-1-(3-(4-octylphenoxy)-2-oxopropyl)-1H-indole-5-carboxylic acid] |  |  |  |  | 1.94 ± 0.15 |  |  |  | 104

SMILES | Stability in buffer [6] [%] | Bound to blood cells [1] | Effect of pretreatment with non-radioactive ligand on brain time-activity curve (cPLA2α [2]) | Peak radioactivity in brain (P-gp/BCRP; P-gp/BCRP dual knock-out mice, i.v. injection) [SUV] | Efflux transporter (P-gp/BCRP) substrate status (P-gp/BCRP; wild type vs dual knock-out mice brain uptake) | logD (Lipophilicity) | Peak radioactivity in brain [3] [SUV] | IC50 (cPLA2α [4]) [µM] | Bound to blood cells [5] | Stability in rat brain homogenate [7] [%]
CC(=O)c1cn(CC(=O)COc2ccc(Oc3ccc(C(F)(F)F)cc3)cc2)c2ccc(C(=O)O)cc12 [[^11C]2, 3-acetyl-1-(2-oxo-3-(4-(4-(trifluoromethyl)-phenoxy)phenoxy)propyl)-1H-indole-5-carboxylic acid] | 98.4±0.2 |  |  |  |  | 2.43 ± 0.01 |  | 0.01 |  | 97.5
